Assay results: ChEMBL document CHEMBL3751842, “Novel triazolothiadiazines act as potent anticancer agents in liver cancer cells through Akt and ASK-1 proteins” (Bioorg Med Chem, 2016)
Activity calls are given as the source filed them. No cut-off for these calls is given here.

Experiments:
Mahlavu [1] = assay: Induction of apoptosis in human Mahlavu cells assessed as PARP cleavage after 24 to 48 hrs by Western blot analysis; type: functional, cell-based
Procedure, shortened: (§1)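 Cells were exposed to compound or DMSO control for 24 or 48 h. Lysates were loaded at […] protein per lane and immunoblotted with antibodies diluted 1:100 to 1:500 in 5% BSA-TBS-T. Targets were p-Akt (Ser473), Akt, p-GSK3-α/β (Ser21/9), GSK3-α/β, SAPK/JNK, p-SAPK/JNK (Thr183/Tyr185), PARP, p-β-catenin, β-catenin, cyclin D1, p-ASK1 (S83) and p-ASK1 (S966). Actin served as the loading control.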

[2] = Cytotoxicity against human HCT116 cells assessed as growth inhibition after 72 hrs by sulforhodamine B assay; type: functional, cell-based, HCT-116; details: Homo sapiens, HCT-116, 72 h; read-out: IC50
Procedure, shortened: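 Cells were grown at 37°C, 5% CO2 in DMEM with 10% FBS. They were seeded at 1000–3000 cells/well, grown 24 h, then exposed to compound at 2.5–40 µM for 72 h. Cells were fixed in 10% TCA for 1 h at 4°C, stained with 0.4% SRB in 1% acetic acid for 10 min, and the dye solubilized in 10 mM Tris. Absorbance was read at 515 nm; runs were in triplicate; IC50 was calculated, with fits of R2 0.8–1 accepted.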

[3] = molecular target: T1, Catenin beta-1 (Homo sapiens) (UniProt P35222); assay: Induction of beta-catenin phosphorylation in human Mahlavu cells after 24 to 48 hrs by Western blot analysis; type: cell-based; procedure, shortened: as §1
T1 sequence (whole entry): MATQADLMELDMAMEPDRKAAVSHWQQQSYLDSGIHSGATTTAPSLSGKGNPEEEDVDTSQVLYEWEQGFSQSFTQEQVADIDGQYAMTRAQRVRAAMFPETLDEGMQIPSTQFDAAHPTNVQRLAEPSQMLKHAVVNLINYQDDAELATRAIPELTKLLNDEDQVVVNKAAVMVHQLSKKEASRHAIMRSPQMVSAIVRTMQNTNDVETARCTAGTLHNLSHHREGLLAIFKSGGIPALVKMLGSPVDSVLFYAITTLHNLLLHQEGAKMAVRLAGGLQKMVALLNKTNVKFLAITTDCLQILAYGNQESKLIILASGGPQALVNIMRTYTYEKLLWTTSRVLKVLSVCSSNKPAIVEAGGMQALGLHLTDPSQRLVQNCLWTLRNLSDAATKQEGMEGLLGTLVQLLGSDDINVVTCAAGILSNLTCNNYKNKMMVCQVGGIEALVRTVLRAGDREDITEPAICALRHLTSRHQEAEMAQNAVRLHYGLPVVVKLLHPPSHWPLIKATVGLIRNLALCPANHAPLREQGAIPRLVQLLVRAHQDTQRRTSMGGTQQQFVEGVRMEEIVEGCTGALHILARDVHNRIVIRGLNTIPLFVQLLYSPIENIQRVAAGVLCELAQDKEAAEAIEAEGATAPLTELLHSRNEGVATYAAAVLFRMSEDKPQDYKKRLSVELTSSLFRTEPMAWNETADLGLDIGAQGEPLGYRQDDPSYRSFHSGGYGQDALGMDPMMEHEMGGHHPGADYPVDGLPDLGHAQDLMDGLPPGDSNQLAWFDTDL

[4] = molecular target: T1, Catenin beta-1 (Homo sapiens); assay: Induction of beta-catenin phosphorylation in human HuH7 cells after 24 to 48 hrs by Western blot analysis; type: cell-based; details: Huh-7; procedure, shortened: as §1
[5] = molecular target: T2, Mitogen-activated protein kinase kinase kinase 5 (Homo sapiens) (UniProt Q99683); assay: Activation of ASK1 in human HuH7 cells assessed as SAPK/JNK phosphorylation after 24 to 48 hrs by Western blot analysis; type: cell-based; details: Huh-7; procedure, shortened: as §1
T2 sequence (whole entry): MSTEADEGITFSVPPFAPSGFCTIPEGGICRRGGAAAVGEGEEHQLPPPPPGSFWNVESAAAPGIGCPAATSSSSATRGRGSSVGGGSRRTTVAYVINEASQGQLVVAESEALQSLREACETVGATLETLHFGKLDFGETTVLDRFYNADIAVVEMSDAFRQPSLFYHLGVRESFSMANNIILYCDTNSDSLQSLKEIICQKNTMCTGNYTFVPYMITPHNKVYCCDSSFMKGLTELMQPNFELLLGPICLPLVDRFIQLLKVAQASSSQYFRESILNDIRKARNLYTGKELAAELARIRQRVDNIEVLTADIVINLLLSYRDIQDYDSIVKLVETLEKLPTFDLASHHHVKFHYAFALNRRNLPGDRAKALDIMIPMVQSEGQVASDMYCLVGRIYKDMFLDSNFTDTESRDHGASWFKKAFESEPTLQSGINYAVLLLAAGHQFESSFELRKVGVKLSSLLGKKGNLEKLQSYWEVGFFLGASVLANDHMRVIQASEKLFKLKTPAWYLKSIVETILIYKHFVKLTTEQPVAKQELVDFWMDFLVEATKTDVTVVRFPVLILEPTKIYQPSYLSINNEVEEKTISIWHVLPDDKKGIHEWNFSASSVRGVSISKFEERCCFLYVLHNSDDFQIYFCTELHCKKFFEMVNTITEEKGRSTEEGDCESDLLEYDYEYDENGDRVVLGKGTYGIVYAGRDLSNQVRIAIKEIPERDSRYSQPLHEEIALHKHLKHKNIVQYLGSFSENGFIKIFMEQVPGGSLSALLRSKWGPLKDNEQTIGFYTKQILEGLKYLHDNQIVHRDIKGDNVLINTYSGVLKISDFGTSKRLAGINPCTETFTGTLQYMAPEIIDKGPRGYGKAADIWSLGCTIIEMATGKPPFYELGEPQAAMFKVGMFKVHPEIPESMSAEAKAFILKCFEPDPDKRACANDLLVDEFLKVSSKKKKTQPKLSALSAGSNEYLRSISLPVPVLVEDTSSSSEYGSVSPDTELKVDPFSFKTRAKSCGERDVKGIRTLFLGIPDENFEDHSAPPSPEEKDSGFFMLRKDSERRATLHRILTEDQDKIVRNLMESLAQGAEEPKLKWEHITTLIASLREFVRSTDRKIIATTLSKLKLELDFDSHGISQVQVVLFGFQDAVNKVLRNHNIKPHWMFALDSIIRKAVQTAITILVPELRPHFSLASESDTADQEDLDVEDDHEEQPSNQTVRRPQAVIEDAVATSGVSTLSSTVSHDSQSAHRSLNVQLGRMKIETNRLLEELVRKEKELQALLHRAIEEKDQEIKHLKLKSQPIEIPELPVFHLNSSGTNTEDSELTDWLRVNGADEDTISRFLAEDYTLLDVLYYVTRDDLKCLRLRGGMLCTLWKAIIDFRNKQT

Mahlavu [6] = assay: Induction of apoptosis in human Mahlavu cells assessed as decrease in cyclin D1 level after 24 to 48 hrs by Western blot analysis; type: functional, cell-based; procedure, shortened: as §1
[7] = molecular target: T2, Mitogen-activated protein kinase kinase kinase 5 (Homo sapiens); assay: Activation of ASK1 in human Mahlavu cells assessed as Ser966 phosphorylation after 24 to 48 hrs by Western blot analysis; type: cell-based; procedure, shortened: as §1

## COc1ccc(C2=Nn3c(nnc3C(C)c3ccc(CC(C)C)cc3)SC2)cc1 (centres undefined)
Mahlavu [1]
  Activity: Active
[2]
  IC50: 4.2 µM
[3]
  Activity: Active
[4]
  Activity: Active
[5]
  Activity: Active
Mahlavu [6]
  Activity: Active
[7]
  Activity: Active

## Cc1ccc(C2=Nn3c(nnc3C(C)c3ccc(CC(C)C)cc3)SC2)cc1 (centres undefined)
Mahlavu [1]
  Activity: Active
[2]
  IC50: 4 µM
[3]
  Activity: Active
[4]
  Activity: Active
[5]
  Activity: Active
Mahlavu [6]
  Activity: Active
[7]
  Activity: Active
